The values below come from paper PMC8370243 (Antimicrobial Agents and Chemotherapy, 2021).

Data set [1] deals with SARS-CoV-2. It counts as cell-based. As to conditions: Vero E6 cells, 46 to 50 h.
The nature of data set [2]: Concentration-response cell viability assay, Vero E6 cells. It counts as cell-based, African green monkey. As to conditions: African green monkey, noninfected, CC50, Vero E6 cells.
The test system of data set [3] is SARS-CoV-2. The data set is described as follows: Short-term assay for interactions of PIs and remdesivir, Vero E6 cells. It counts as cell-based. The conditions noted are these: for interaction with remdesivir (method of Chou and Talalay, CompuSyn): Vero E6 and A549-hACE2 data sets; for residual infectivity: Vero E6, treatment condition 3.
Data set [4] relates to SARS-CoV-2. The format is cell-based.
A further data set relates to Vero E6 cells. The data set is described as follows: Concentration-response cell viability assay, Vero E6 cells. It counts as cell-based, African green monkey. As to conditions: noninfected.
In data set [5] the test system is SARS-CoV-2. The format is cell-based. The source holds these as a separate data set.
The next data set has as its system Huh7.5 cells. Briefly: Concentration-response cell viability assay, Huh7.5 cells. The format is cell-based, human. The conditions noted are these: noninfected. A digest of the protocol: (§1)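 Huh7.5 hepatoma cells in DMEM/10% heat-inactivated FBS with penicillin/streptomycin, plated at 9,000 cells/well. The following day, noninfected cultures received test compound dilution series (DMSO-dissolved) or DMSO alone. Incubation was 70–74 h, then CellTiter 96 Aqueous One reagent for 1–3 h at 37°C, 5% CO₂, and absorbance at 492 nm. Each concentration had 2–4 replicate wells, normalised to the mean of 12 untreated control wells on each plate.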

For a further data set, the system named is A549-hACE2 cells. The data set is described as follows: Concentration-response cell viability assay, A549-hACE2 cells. The format is cell-based, human. The conditions noted are these: noninfected.
The subject of data set [6] is SARS-CoV-2. The format is cell-based. The conditions noted are these: Vero E6.
The test system of data set [7] is SARS-CoV-2. The format is cell-based. The conditions noted are these: A549-hACE2.
Data set [8] is described as follows: Concentration-response cell viability assay, Huh7.5 cells. It counts as cell-based, human. As to conditions: human, noninfected. A digest of the protocol: as §1
The nature of data set [9]: Concentration-response cell viability assay, A549-hACE2 cells. It counts as cell-based, human. As to conditions: human, noninfected.
The conditions of data set [10]: rats; single oral administration; cited from earlier work.
Data set [11] relates to SARS-CoV-2. As to conditions: cited from earlier work.
The conditions of data set [12]: clinical phase 1 trials; cited from earlier work.
[13] abbreviates: Severe acute respiratory syndrome coronavirus 2.
Setting [14] is: A549-hACE2 cells, […], 46 to 50 h.
Setting [15] is: Severe acute respiratory syndrome coronavirus 2, Huh7.5.

pEC50: −log10 of the molar value. Like-named read-outs stand apart in the source and are kept apart here.

Usually pEC50 stands for −log10 of the EC50, conventionally taken in molar units. What is called CC50 is the concentration at which the toxic effect on the cells reaches its halfway point. With `CCCC[C@H](NC(=O)[C@@H]1[C@@H]2[C@H](CN1C(=O)[C@@H](NC(=O)NC1(CS(=O)(=O)C(C)(C)C)CCCCC1)C(C)(C)C)C2(C)C)C(=O)C(=O)NC1CC1` [Narlaprevir, narlaprevir], the pEC50 in the data set with SARS-CoV-2 [1] was 4.43. In data set [2], the CC50 came out at 269 µM. Moreover, in the data set with SARS-CoV-2 [3], the “interaction with remdesivir (method of Chou and Talalay, CompuSyn)” value (“interaction with remdesivir” for short) is recorded as “primarily antagonistic”.

Take `CCC[C@H](NC(=O)[C@@H]1[C@H]2CCC[C@H]2CN1C(=O)[C@@H](NC(=O)[C@@H](NC(=O)c1cnccn1)C1CCCCC1)C(C)(C)C)C(=O)C(=O)NC1CC1` [Telaprevir, telaprevir]: the CC50 in [2] is > 432 µM.

On to `C=C[C@@H]1C[C@]1(NC(=O)[C@@H]1C[C@@H](Oc2ncc(OC)c3ccc(Cl)cc23)CN1C(=O)[C@@H](NC(=O)OC(C)(C)C)C(C)(C)C)C(=O)NS(=O)(=O)C1CC1` [Asunaprevir, asunaprevir], for which, in [2], the CC50 turned out to be 263 µM.

Regarding `CCC(CC)COC(=O)[C@H](C)N[P@](=O)(OC[C@H]1O[C@@](C#N)(c2ccc3c(N)ncnn23)[C@H](O)[C@@H]1O)Oc1ccccc1` [Remdesivir, remdesivir], the pEC50 with SARS-CoV-2 [4] (setting [13]) is 7.00. Besides, the residual infectivity is 83% in the data set on SARS-CoV-2 [3] (0.6 μM remdesivir singly) and 47% in the data set with SARS-CoV-2 [3] (1.7 μM remdesivir singly).

In the data set with Vero E6 cells, `Cc1cnc(C(=O)N[C@H]2CCCCC/C=C\[C@@H]3C[C@@]3(C(=O)NS(=O)(=O)C3CC3)NC(=O)[C@@H]3C[C@@H](Oc4nc5ccccc5c5ccccc45)CN3C2=O)cn1` [Paritaprevir, paritaprevir] yielded a CC50 of 123 µM. Also, the “interaction with remdesivir” value in the data set on SARS-CoV-2 [3] is reported as “primarily synergistic”.

With `CC(C)(C)OC(=O)N[C@H]1CCCCC/C=C\[C@@H]2C[C@@]2(C(=O)NS(=O)(=O)C2CC2)NC(=O)[C@@H]2C[C@@H](OC(=O)N3Cc4cccc(F)c4C3)CN2C1=O` [Danoprevir, danoprevir], in the data set with Vero E6 cells, the CC50 is > 243 µM.

As to `C=C[C@@H]1C[C@]1(NC(=O)[C@@H]1C[C@@H]2CN1C(=O)[C@H](C(C)(C)C)NC(=O)O[C@@H]1C[C@H]1CCCCCc1nc3ccc(OC)cc3nc1O2)C(=O)NS(=O)(=O)C1CC1.O` [Grazoprevir, grazoprevir], the pEC50 is 4.38 in the data set with SARS-CoV-2 [1]; 4.70 in the data set with SARS-CoV-2 [5] (Huh7.5 cells, […], 70 to 74 h); 4.59 in the data set with SARS-CoV-2 [4] (setting [14]). The CC50 came out at 239 µM in the data set on Vero E6 cells, 133 µM in the data set with Huh7.5 cells and 125 µM in the data set with A549-hACE2 cells. Moreover, the “interaction with remdesivir” value in the data set on SARS-CoV-2 [3] is reported as “primarily synergistic”. For the same molecule, the infected culture cells with SARS-CoV-2 [6] (1-fold EC50 PI, […]) turned out to be 90%. Moreover, in the data set with SARS-CoV-2 [7] (1-fold EC50 PI singly), the “effect on viral spread (viral RNA titers)” value (from here on “effect on viral spread”) is reported as “no to little effect”.

Turning to `COc1ccc2c(O[C@@H]3C[C@H]4C(=O)N[C@]5(C(=O)NS(=O)(=O)C6CC6)C[C@H]5/C=C\CCCCN(C)C(=O)[C@@H]4C3)cc(-c3nc(C(C)C)cs3)nc2c1C` [Simeprevir, simeprevir], the pEC50 with SARS-CoV-2 [5] (setting [15]) is 4.85; in the data set with SARS-CoV-2 [4] (setting [13]), 5.05; in the data set on SARS-CoV-2 [11] (human lung cells), 6.00. Further, the CC50 in data set [2] came out at 59 µM; in [8] it was 33 µM; in [9], 56 µM. This molecule also returned a residual infectivity in the data set on SARS-CoV-2 [3] (11.1 μM simeprevir singly) of 100%. The “effect on viral spread” value in the data set on SARS-CoV-2 [7] (1-fold EC50 PI singly) was “no to little effect”. The “concentration in the intestine relative to plasma” value in data set [10] is recorded as “up to 128 fold”. Moreover, in data set [10], the “concentrations in other tissues relative to plasma” value is given as “roughly equal to plasma concentrations”.

In the data set with SARS-CoV-2 [1], `CCCCCOc1ccc(NC(=S)NC(=O)c2cccnc2)cc1C(F)(F)F` [ACH-806] gave a pEC50 of 4.34. Further, in the data set with Vero E6 cells, the CC50 was > 429 µM. In addition, the “adverse finding that halted development” value in data set [12] is listed as “reversible nephrotoxicity”.

For the molecule voxilaprevir, the pEC50 with SARS-CoV-2 [1] was < 4.57; in the data set with SARS-CoV-2 [4] (setting [14]) it was 5.00; in the data set with SARS-CoV-2 [11] (A549-hACE2 cell line), < 5.00. The CC50 with Vero E6 cells was found to be 72 µM; with A549-hACE2 cells, 81 µM.

Turning to `CC(C)(C)[C@@H]1NC(=O)O[C@@H]2CCC[C@H]2OC/C=C/C(F)(F)c2nc3ccccc3nc2O[C@@H]2C[C@@H](C(=O)N[C@]3(C(=O)NS(=O)(=O)C4(C)CC4)C[C@H]3C(F)F)N(C2)C1=O` [Glecaprevir, glecaprevir], the pEC50 in the data set with SARS-CoV-2 [4] (setting [13]) is < 4.03. The CC50 (in the data set with Vero E6 cells; in data set [9]) was > 268 µM each time.

`CC(C)(C)NC(=O)N[C@H](C(=O)N1C[C@H]2[C@@H]([C@H]1C(=O)NC(CC1CCC1)C(=O)C(N)=O)C2(C)C)C(C)(C)C` (stereo partly shown) [Boceprevir, boceprevir]: the pEC50 in the data set on SARS-CoV-2 [1] is 4.36; in the data set on SARS-CoV-2 [5] (setting [15]), 4.38; in the data set on SARS-CoV-2 [4] (setting [13]) it was 4.70. In addition, the CC50 was > 1210 µM in [2], 701 µM in data set [8] and > 1210 µM in data set [9]. The molecule further came in with a residual infectivity with SARS-CoV-2 [3] (17.4 μM boceprevir singly) of 79%. In addition, the “interaction with remdesivir” value in the data set with SARS-CoV-2 [3] is listed as “primarily antagonistic”. Also, the “viral RNA titers in supernatant” value with SARS-CoV-2 [6] (3-fold EC50 boceprevir) and in the data set with SARS-CoV-2 [6] (5-fold EC50 boceprevir) was “decreased to values around the lower limit of quantification” throughout. The “viral suppression (immunostaining)” value with SARS-CoV-2 [6] (3-fold EC50 boceprevir, […], follow-up 9 days) is “sustained viral suppression”; in the data set with SARS-CoV-2 [6] (5-fold EC50 boceprevir, […], follow-up 17 days), “sustained viral suppression”. In addition, the “effect on viral spread” value in the data set on SARS-CoV-2 [7] (1- to 5-fold EC50 boceprevir) is recorded as “minor impact”; in the data set with SARS-CoV-2 [7] (1-fold EC50 PI singly) it was “no to little effect”; in the data set with SARS-CoV-2 [7] (8-fold EC50 boceprevir, observation period 13 days), “viral suppression”.

Molecule `COc1ccc2c(O[C@@H]3C[C@H]4C(=O)N[C@]5(C(=O)NS(=O)(=O)C6CC6)C[C@H]5/C=C\CCCCC[C@H](CC(=O)N5CCCC(F)(F)C5)C(=O)N4C3)cc(-c3nc(C(C)C)cs3)nc2c1C` [Deldeprevir, deldeprevir] registered a CC50 in data set [2] of 56 µM.

Consider `CC[C@@H]1C[C@]1(NC(=O)[C@@H]1C[C@@H]2CN1C(=O)[C@H](C(C)(C)C)NC(=O)OCC(C)(C)CCCCc1cccc3c1CN(C3)C(=O)O2)C(=O)NS(=O)(=O)C1CC1` [Vaniprevir, vaniprevir], for which, in the data set on Vero E6 cells, the CC50 stood at 171 µM.
